Source: the array DNA melting data of Ke et al. (doi:10.1101/2024.01.08.574731)

What was measured:
[1] = folding enthalpy; higher = less favourable; fluorescence melt of hairpins on a sequencing array, two-state fit; conditions: sodium 0.088 M
Outline: (§1)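 Melting temperature and folding enthalpy were obtained by bootstrapped two-state fitting. Fits used Cy3 fluorescence of library hairpins with annealed Cy3 and quencher oligos on a sequenced MiSeq flow cell, imaged in 50 mM Na-HEPES pH 8.0, 25 mM NaCl in 2.5 °C steps up to 60 °C and normalised to pre-quench Cy3 and control constructs. Four replicates were combined by inverse-variance weighting, and fitted temperatures were raised by 9.35 °C to match UV melts.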

[2] = melting temperature; fluorescence melt of hairpins on a sequencing array, two-state fit, raised by 9.35 °C to match UV melts; conditions: sodium 0.088 M
Outline: as §1

| Sequence | folding enthalpy [1] | Tm [2] |
| --- | --- | --- |
| GCTTCGCGAAAGCGGGGC ((..(((....)))..)) | -18.5 kcal/mol | 57.9 °C |
| GATCAACGAAAGTTAATC (((.(((....))).))) | -11.7 kcal/mol | 27.8 °C |
| GGTGGTGGAAACACTGCC ((..(((....)))..)) | -25.5 kcal/mol | 47.2 °C |
| CTGTAGAAATACAG (((((....))))) | -14.5 kcal/mol | 39.4 °C |
| GTGGTCCGAAAGGAGCAC (((.(((....))).))) | -34.6 kcal/mol | 67.6 °C |
| GGGATATCGAAAGATCCC (((..(((....)))))) | -27.9 kcal/mol | 43.4 °C |
| GGCCTTGGAAACGAGGTC (.(((.(....).))).) | -31.3 kcal/mol | 43.2 °C |
| GATAACGAAAGTTTATC ((((((....))).))) | -14.2 kcal/mol | 31.8 °C |
| GCTTCGGGAAACCAAAGC ((((.((....)).)))) | -28.7 kcal/mol | 41.1 °C |
| GCTTACTCGAAAGAGAGC (((..(((....)))))) | -14.5 kcal/mol | 30.1 °C |
| GAGACACCGAAAGGTCTC (((..(((....)))))) | -20.4 kcal/mol | 42.2 °C |
| GGTTAACGAAAGTTGACC (((.(((....))).))) | -27.6 kcal/mol | 53.2 °C |
| GGTAAAGGAAACCTTACC (((((.(....).))))) | -22 kcal/mol | 35.5 °C |
| GCGCAGGCGAAAGCCCGC (((..(((....)))))) | -16.7 kcal/mol | 60.1 °C |
| GGATAATCGAAAGATTCC (((..(((....)))))) | -14 kcal/mol | 27.6 °C |
| GATAAGGAAACTTATC ((((((....)))))) | -26.8 kcal/mol | 40.1 °C |
| GATCATCGGCATGATC ((((((....)))))) | -32 kcal/mol | 44.7 °C |
| GCGATGCGAAAGCATTGC ((.((((....)))).)) | -43.9 kcal/mol | 68.7 °C |
| GGTCATGCGAAAGCAACC (((..(((....)))))) | -8.01 kcal/mol | 27 °C |
| GTCAGCGGAAACGCCAAC ((..(((....)))..)) | -7.36 kcal/mol | 21.8 °C |
| GATCCCCGGTGGGATC ((((((....)))))) | -37.5 kcal/mol | 57.7 °C |
| ATTCTGAAAAGAAT (((((....))))) | -12.6 kcal/mol | 32.2 °C |
| GCACCGGGAAACCAGTGC ((((.((....)).)))) | -32.1 kcal/mol | 49.4 °C |
| GATCACTGAGTGATC ((((((...)))))) | -40.1 kcal/mol | 55.2 °C |

| Sequence | folding enthalpy [1] | Tm [2] |
| --- | --- | --- |
| GAACGAGGAAACTCATTC (((.(((....))).))) | -15.5 kcal/mol | 24.8 °C |
| GCTGTGCGAAAGCACTGC ((.((((....)))).)) | -24.1 kcal/mol | 68.1 °C |
| GATCAGAATCTGATC ((((((...)))))) | -31.4 kcal/mol | 45.4 °C |
| GGTTTGCGAAAGCAACC (((.(((....)))))) | -17.2 kcal/mol | 52.4 °C |
| GACGACGAAAGTCACGTC ((((((....)))..))) | -19.6 kcal/mol | 41.1 °C |
| CGGCCGGAAACGGTACCG ((((((....)))..))) | -18.4 kcal/mol | 43.1 °C |
| GAGTCTGGAAACAGACTC (((((((....))))))) | -39.9 kcal/mol | 65.3 °C |
| GCGACCAGTCGC ((((....)))) | -32.7 kcal/mol | 57.3 °C |
| CGCCACCGGAAACGGGCG (((..(((....)))))) | -26.2 kcal/mol | 49.3 °C |
| GCTGTAGGAAACTGTAGC (((..((....))..))) | -11.7 kcal/mol | 29.2 °C |
| GATCCGATGCGGATC ((((((...)))))) | -31 kcal/mol | 57.7 °C |
| GGACCCGAAAGGGAATCC ((((((....)))..))) | -16.7 kcal/mol | 34.6 °C |
| GCTTTTCCGAAAGGAAGC (((..(((....)))))) | -10.7 kcal/mol | 33.7 °C |
| GATCGTATAAACGATC ((((((....)))))) | -31.9 kcal/mol | 54.7 °C |
| CGGGCGGAAACGCTCCG ((((((....))).))) | -26.4 kcal/mol | 54.2 °C |
| GCATCGCGAAAGCTAAGC ((.(.((....)).).)) | -6.7 kcal/mol | 30.7 °C |
| GGGCCGCGAAAGCGTCCC (((.(((....))).))) | -20.4 kcal/mol | 65.8 °C |
| GGGAAACGAAAGTTCCCC (((.(((....))).))) | -30.6 kcal/mol | 51 °C |
| GCAGTGAAAACTGC (((((....))))) | -28.1 kcal/mol | 61.2 °C |
| GAGGGCGAAAGCCAACTC ((((((....)))..))) | -13 kcal/mol | 41.7 °C |
| GGTACCGAAAGGTACACC ((((((....)))..))) | -9.32 kcal/mol | 51.7 °C |
| GCAACCGGAAACAGTTGC (((((.(....).))))) | -31.7 kcal/mol | 45.7 °C |
| GATCTACCTCTAGATC ((((((....)))))) | -36.3 kcal/mol | 37.8 °C |
| GCGTAGGACGC ((((...)))) | -17.2 kcal/mol | 55.2 °C |

| Sequence | folding enthalpy [1] | Tm [2] |
| --- | --- | --- |
| GTTAAGCGAAAGCTCAAC (((.(((....))).))) | -16.7 kcal/mol | 37.6 °C |
| GGTATCTCGAAAGAGACC (((..(((....)))))) | -21.1 kcal/mol | 35.2 °C |
| GCGGTGATCCGC ((((....)))) | -28.1 kcal/mol | 54.8 °C |
| GGCTAGGGAAACCTAGCC (((((((....))))))) | -42.6 kcal/mol | 67.5 °C |
| GTCCGCCGAAAGGCCGAC (((.(((....))).))) | -20.5 kcal/mol | 49.2 °C |
| GATCTAAGATTAGATC ((((((....)))))) | -32.1 kcal/mol | 37.5 °C |
| GCGAACCCTCGC ((((....)))) | -23.2 kcal/mol | 47 °C |
| CGTTCACGGAAACGTACG (((..(((....)))))) | -15.2 kcal/mol | 39 °C |
| GATCACGGACGTGATC ((((((....)))))) | -37.7 kcal/mol | 67.2 °C |
| GCAGACGAAAGTCCGTGC ((((((....)))..))) | -15.1 kcal/mol | 38.6 °C |
| GATCATATGAATGATC ((((((....)))))) | -31.7 kcal/mol | 45.7 °C |
| GATCGATGCTTCGATC ((((((....)))))) | -41.9 kcal/mol | 54.9 °C |
| GCGATGTGTCGC ((((....)))) | -28.6 kcal/mol | 57 °C |
| GGAATTGGAAACAATTTC (.(((((....))))).) | -32.8 kcal/mol | 39.5 °C |
| GTAACCGGAAACGGTTGC (.(((((....))))).) | -31.8 kcal/mol | 53.1 °C |
| GTGAGGGCGAAAGCCCAC (((..(((....)))))) | -11.6 kcal/mol | 46.5 °C |
| GATCAGGTTTCTGATC ((((((....)))))) | -46.7 kcal/mol | 51.8 °C |
| GTTTGCGGAAACGTAAGC (.((.((....)).)).) | -22 kcal/mol | 33 °C |
| GCGTTTGCACGC ((((....)))) | -19.1 kcal/mol | 54.3 °C |
| GCGAGTACTCGC ((((....)))) | -30.6 kcal/mol | 56.6 °C |
| GACATCGAAAGATGTC ((((((....)))))) | -39.7 kcal/mol | 64.4 °C |
| GGCTGTGGAAACACGGTC (.(.(((....))).).) | -28.1 kcal/mol | 44.4 °C |
| GATCTTCCCTAAGATC ((((((....)))))) | -31.1 kcal/mol | 43.3 °C |
| CGCGGAATTATCCGCG ((((((....)))))) | -41.5 kcal/mol | 67.2 °C |

| Sequence | folding enthalpy [1] | Tm [2] |
| --- | --- | --- |
| GCGGGGCGAAAGCTCAGC ((.(.((....)).).)) | -23.7 kcal/mol | 60.1 °C |
| GATCCAAACGTGGATC ((((((....)))))) | -37.4 kcal/mol | 49 °C |
| GATCTGTAAACAGATC ((((((....)))))) | -39.5 kcal/mol | 50.3 °C |
| GCTAAGCGAAAGCCTGGC ((.(.((....)).).)) | -17.9 kcal/mol | 35.5 °C |
| GCCGAGGGAAACCCCAGC ((.(.((....)).).)) | -11.3 kcal/mol | 25.2 °C |
| GATCTTTCAAAAGATC ((((((....)))))) | -32.2 kcal/mol | 42.2 °C |
| GCACCGCGAAAGCGCTGC (((.(((....))).))) | -31.9 kcal/mol | 50.3 °C |
| GAATCGGGAAACTGATTC (((((.(....).))))) | -38.9 kcal/mol | 45.5 °C |
| GCAAACGGAAACGCTTGC ((((.((....)).)))) | -35.1 kcal/mol | 47.6 °C |
| GATCTATACTAGATC ((((((...)))))) | -32.6 kcal/mol | 40.6 °C |
| GGTTGTGAAAACAACC ((((((....)))))) | -40.1 kcal/mol | 61.5 °C |
| GAGCGCGAAAGCGCCTC ((((((....))).))) | -7.59 kcal/mol | 58.1 °C |
| GCGCGGCGAAAGCATCGC (((..((....))..))) | -20.6 kcal/mol | 57.5 °C |
| CTCTTGAAAAAGAG (((((....))))) | -10.4 kcal/mol | 36.2 °C |
| GCGCTGGCGAAAGCCCGC (((..(((....)))))) | -17 kcal/mol | 55.5 °C |
| GATCACACGAAAGTGATC (((..(((....)))))) | -34.3 kcal/mol | 48.8 °C |
| GGGACACCGAAAGGTCCC (((..(((....)))))) | -27.7 kcal/mol | 51.4 °C |
| GATCCTCTATAGGATC ((((((....)))))) | -40.8 kcal/mol | 51.9 °C |
| CAATCAGAAATGGTTG (((.((....)).))) | -13.9 kcal/mol | 29.3 °C |
| GGGGCAGGAAACTGCCTC (.(((((....))))).) | -13.1 kcal/mol | 59.6 °C |
| GCTTACGGAAACGTGAGC (((.(((....))).))) | -43.4 kcal/mol | 52.6 °C |
